A short description of data set [1]: Population PK model of sorafenib and its N‐oxide metabolite in patients with AML. The class given is in vivo, human.
Data set [2] relates to FLT3‐ITD. Particulars: cited from earlier work.
Data set [3] concerns the target T1, FLT3‐ITD (Homo sapiens, UniProt P36888).
T1 sequence (P36888 27-993): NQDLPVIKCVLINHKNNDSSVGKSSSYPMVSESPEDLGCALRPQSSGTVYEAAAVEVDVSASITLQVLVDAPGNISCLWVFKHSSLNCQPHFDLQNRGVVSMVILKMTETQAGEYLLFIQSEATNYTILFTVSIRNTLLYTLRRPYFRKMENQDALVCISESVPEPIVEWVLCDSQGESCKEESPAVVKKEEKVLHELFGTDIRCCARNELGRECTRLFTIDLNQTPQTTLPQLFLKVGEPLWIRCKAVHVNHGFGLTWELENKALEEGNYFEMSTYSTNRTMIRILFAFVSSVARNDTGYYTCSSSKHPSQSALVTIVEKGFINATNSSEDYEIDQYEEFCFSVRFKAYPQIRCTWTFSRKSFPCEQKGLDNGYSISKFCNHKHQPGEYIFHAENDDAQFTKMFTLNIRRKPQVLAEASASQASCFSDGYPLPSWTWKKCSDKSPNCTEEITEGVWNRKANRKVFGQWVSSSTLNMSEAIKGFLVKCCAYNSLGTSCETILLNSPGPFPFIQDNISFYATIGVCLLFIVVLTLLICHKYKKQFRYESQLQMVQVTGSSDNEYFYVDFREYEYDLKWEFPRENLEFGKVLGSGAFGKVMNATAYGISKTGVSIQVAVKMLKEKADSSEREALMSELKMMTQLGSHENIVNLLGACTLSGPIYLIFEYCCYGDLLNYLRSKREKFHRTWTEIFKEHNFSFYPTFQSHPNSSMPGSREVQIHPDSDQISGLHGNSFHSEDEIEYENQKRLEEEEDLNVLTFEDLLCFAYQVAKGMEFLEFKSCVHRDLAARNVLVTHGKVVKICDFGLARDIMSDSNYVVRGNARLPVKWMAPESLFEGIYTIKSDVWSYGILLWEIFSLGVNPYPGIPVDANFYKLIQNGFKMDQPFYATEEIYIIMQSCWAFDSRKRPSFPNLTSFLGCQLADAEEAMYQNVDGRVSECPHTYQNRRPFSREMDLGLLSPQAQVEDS
The experiment in a line: Exposure‐response. It counts as cell-based. Particulars: doses given in this study (400 or 600 mg b.i.d.).

For data set [4], the system named is ERK. The data set is described as follows: Exposure‐response. The class given is cell-based, human. Particulars: for Imax,ERK, maximum inhibitory effect on ERK activity: as fraction. Summed up: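 Ex vivo ERK activity in FLT3‑ITD TF‑1 cells was read by Western blot as percent of each patient's baseline (100%). An inhibitory Emax model versus metabolite‑adjusted concentration was fitted sequentially to the PK model by FOCE‑I, with Imax estimated.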

For data set [5] the following is noted: cited from earlier work.
The conditions of data set [6]: cited from earlier work. The source holds these as a separate data set.
The target in data set [7] is CYP3A4 (Homo sapiens, UniProt P08684). The class given is in vivo. The note with it: patients with AML.
CYP3A4, sequence (P08684 whole entry): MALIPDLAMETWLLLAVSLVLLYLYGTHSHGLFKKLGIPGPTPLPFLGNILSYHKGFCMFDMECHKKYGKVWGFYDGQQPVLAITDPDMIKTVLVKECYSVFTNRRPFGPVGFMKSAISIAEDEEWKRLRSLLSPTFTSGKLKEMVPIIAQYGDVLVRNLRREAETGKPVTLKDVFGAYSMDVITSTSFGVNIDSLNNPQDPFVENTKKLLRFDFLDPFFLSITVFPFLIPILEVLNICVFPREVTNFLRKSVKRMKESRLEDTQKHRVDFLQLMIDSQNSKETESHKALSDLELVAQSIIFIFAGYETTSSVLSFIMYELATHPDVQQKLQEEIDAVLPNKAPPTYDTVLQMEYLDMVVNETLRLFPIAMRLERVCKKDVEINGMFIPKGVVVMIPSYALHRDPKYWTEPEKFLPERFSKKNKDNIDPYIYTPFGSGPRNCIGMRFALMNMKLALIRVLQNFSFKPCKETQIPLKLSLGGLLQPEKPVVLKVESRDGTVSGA
Where [8] appears, read: FOCE‐I estimate, typical value at 80 kg.

Bounds are passed on as bounds.

On to `CNC(=O)c1cc(Oc2ccc(NC(=O)Nc3ccc(Cl)c(C(F)(F)F)c3)cc2)cc[n+]1[O-]` [sorafenib N‐oxide], for which, in data set [1] (setting [8]), the “CLm, clearance of the N‐oxide metabolite” value is recorded as 116 L/h and the “V7, apparent volume of distribution (compartment A7) of the N‐oxide metabolite” value is reported as 89.80 L. In data set [1] (median of 1,000 bootstraps), the “CLm, clearance of the N‐oxide metabolite” value stood at 123 L/h and the “V7, apparent volume of distribution (compartment A7) of the N‐oxide metabolite” value was found to be 94.50 L. Moreover, the “fold more potent than the parent drug, FLT3‐ITD potency” value in data set [2] (in vitro study, N‐oxide vs sorafenib) is 14.59 fold.

As a reminder, the fraction unbound is the share of the substance not bound to proteins or other matrix. On to `CNC(=O)c1cc(Oc2ccc(NC(=O)Nc3ccc(Cl)c(C(F)(F)F)c3)cc2)ccn1` [sorafenib], for which, in data set [1] (FOCE‐I estimate), the “K64, release rate constant from gallbladder back to the gastrointestinal track” value was 0.173 h⁻¹; the “TENT, time controller of enterohepatic recirculation (time after dose)” value is listed as 5.48 h; the “fENT, fraction of sorafenib that goes through enterohepatic circulation” value is reported as 50.20%. Besides, the “Ka, absorption rate constant” value in data set [1] (FOCE‐I estimate, patients with AML, oral) was 3.75 h⁻¹. For the same compound, the clearance in data set [1] (human, plasma, oral, CL, total clearance, median of 1,000 bootstraps) was 237 mL/min. Also, the fraction unbound in data set [1] (human, plasma, oral, fu, %fraction of unbound sorafenib, FOCE‐I estimate) is 0.0181. In data set [1] (median of 1,000 bootstraps), the “K64, release rate constant from gallbladder back to the gastrointestinal track” value was 0.17 h⁻¹; the “Ka, absorption rate constant” value is 3.78 h⁻¹; the “TENT, time controller of enterohepatic recirculation (time after dose)” value came to 5.47 h; the “fENT, fraction of sorafenib that goes through enterohepatic circulation” value came out at 50.20%. Besides, in data set [1] (within the observed concentration range), the “concentration dependence of plasma protein binding” value is “concentration independent”. For the same compound, the “extent of FLT3‐ITD activity inhibition” value in data set [3] is on record as “fully inhibited”. Besides, the “Imax,ERK, maximum inhibitory effect on ERK activity” value in data set [4] (FOCE‐I estimate) was 0.84. Also, the “extent of ERK activity inhibition” value in data set [4] (doses given in this study (400 or 600 mg b.i.d.)) is “could not be completely inhibited”. Moreover, the “Imax,ERK, maximum inhibitory effect on ERK activity” value in data set [4] (median of 1,000 bootstraps) amounted to 0.82. For the same compound, the “in vitro FLT3‐ITD inhibitory activity compared with midostaurin” value in data set [2] is recorded as “fourfold higher”. In addition, in data set [5], the “dose above which saturable absorption occurs” value is given as “over 400 mg” and the “time to steady‐state” value is not above 7 days. In addition, the “dose‐limiting toxicity rate” value in data set [6] (400 mg b.i.d. regimen, 2/9 patients, original clinical trial ref 9) is recorded as approximately 20%. Further, the “proportion of patients with AML able to adhere to dosing” value in data set [6] (continuous 400 mg b.i.d.) is 18%.

As to `C[C@@H](c1ncncc1F)[C@](O)(Cn1cncn1)c1ccc(F)cc1F` [voriconazole], the “change in sorafenib exposure in the presence of the inhibitor” value in data set [7] was “no change”.
